Assay results from ChEMBL document CHEMBL3085664, “Structure-activity relationship of imidazopyridinium analogues as antagonists of neuropeptide s receptor” (J Med Chem, 2013).
Activity calls are given as the source filed them. The calls are words filed in the database; no cut-off is given here.

Experiments:
Rattus norvegicus [1] = assay: Toxicity in Wistar rat administered daily; type: organism-based; conditions: in vivo
[2] = Metabolic stability in mouse liver microsomes assessed as compound remaining after 60 mins in absence NADPH; type: ADME, Microsome; conditions: read-out: Stability
Summary of the method: (§1)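 Compound was incubated with mouse liver microsomes, and percent parent remaining was determined at 15, 30 and 60 min. Values are means from a single experiment run in duplicate.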

Brain [3] = assay: Drug level in mouse brain at 10 mg/kg, ip after 0.083 hrs; type: ADME, organism-based; set-up: dose 10 mg/kg, route intraperitoneal; conditions: in vivo
Summary of the method: (§2)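 Mouse pharmacokinetics after a single 10 mpk intraperitoneal dose. Plasma and brain were sampled at 0, 0.083, 0.25, 0.5, 1, 2, 4, 8, 12 and 24 h. Concentrations are reported as the mean of N=3 at each time point, in ng/mL or nM for plasma and ng/g or nmol/g for brain.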

Brain [4] = assay: Tmax in mouse brain at 10 mg/kg, ip; type: ADME, organism-based; set-up: dose 10 mg/kg, route intraperitoneal; conditions: in vivo; summary of the method: as §2
Mu-type opioid receptor [5] = molecular target: T1, Mu-type opioid receptor (Homo sapiens, UniProt P35372); assay: Displacement of radiolabeled DAMGO from human recombinant mu opioid receptor expressed in […] at 10 uM; type: cell-based
Brain [6] = assay: Drug level in mouse brain at 10 mg/kg, ip after 24 hrs; type: ADME, organism-based; set-up: dose 10 mg/kg, route intraperitoneal; conditions: in vivo; summary of the method: as §2
Plasma [7] = assay: Cmax in mouse plasma at 10 mg/kg, ip; type: ADME, organism-based; set-up: dose 10 mg/kg, route intraperitoneal; conditions: in vivo; summary of the method: as §2
[8] = Plasma concentration in mouse at 10 mg/kg, ip after 12 hrs; type: ADME, organism-based; set-up: dose 10 mg/kg, route intraperitoneal; summary of the method: as §2
[9] = Plasma concentration in mouse at 10 mg/kg, ip after 0.5 hrs; type: ADME, organism-based; set-up: dose 10 mg/kg, route intraperitoneal; summary of the method: as §2
[10] = Plasma concentration in mouse at 10 mg/kg, ip after 1 hrs; type: ADME, organism-based; set-up: dose 10 mg/kg, route intraperitoneal; summary of the method: as §2
Brain [11] = assay: Drug level in mouse brain at 10 mg/kg, ip after 12 hrs; type: ADME, organism-based; set-up: dose 10 mg/kg, route intraperitoneal; conditions: in vivo; summary of the method: as §2
Plasma [12] = assay: Tmax in mouse plasma at 10 mg/kg, ip; type: ADME, organism-based; set-up: dose 10 mg/kg, route intraperitoneal; conditions: in vivo; summary of the method: as §2
[13] = Plasma concentration in mouse at 10 mg/kg, ip after 0.25 hrs; type: ADME, organism-based; set-up: dose 10 mg/kg, route intraperitoneal; summary of the method: as §2
[14] = Metabolic stability in mouse liver microsomes assessed as compound remaining after 15 mins in absence NADPH; type: ADME, Microsome; conditions: read-out: Stability; summary of the method: as §1
Brain [15] = assay: Drug level in mouse brain at 10 mg/kg, ip after 0.25 hrs; type: ADME, organism-based; set-up: dose 10 mg/kg, route intraperitoneal; conditions: in vivo; summary of the method: as §2
[16] = Metabolic stability in mouse liver microsomes assessed as compound remaining after 30 mins in presence NADPH; type: ADME, Microsome; conditions: read-out: Stability; summary of the method: as §1
Brain [17] = assay: Drug level in mouse brain at 10 mg/kg, ip after 8 hrs; type: ADME, organism-based; set-up: dose 10 mg/kg, route intraperitoneal; conditions: in vivo; summary of the method: as §2
Rattus norvegicus [18] = assay: Inhibition of alcohol-induced ERK-phosphorylation in rat in central amygdala at 1 mg/kg, ip; type: functional, organism-based; set-up: dose 1 mg/kg
[19] = Metabolic stability in mouse liver microsomes assessed as compound remaining after 15 mins in presence NADPH; type: ADME, Microsome; conditions: read-out: Stability; summary of the method: as §1
Brain [20] = assay: Drug level in mouse brain at 10 mg/kg, ip after 1 hrs; type: ADME, organism-based; set-up: dose 10 mg/kg, route intraperitoneal; conditions: in vivo; summary of the method: as §2
Plasma [21] = assay: AUC (infinity) in mouse plasma at 10 mg/kg, ip; type: ADME, organism-based; set-up: time infinity, dose 10 mg/kg, route intraperitoneal; conditions: in vivo; summary of the method: as §2
Brain [22] = assay: Drug level in mouse brain at 10 mg/kg, ip after 0.5 hrs; type: ADME, organism-based; set-up: dose 10 mg/kg, route intraperitoneal; conditions: in vivo; summary of the method: as §2
Brain [23] = assay: Drug level in mouse brain at 10 mg/kg, ip after 4 hrs; type: ADME, organism-based; set-up: dose 10 mg/kg, route intraperitoneal; conditions: in vivo; summary of the method: as §2
Neuropeptide S receptor [24] = molecular target: T2, Neuropeptide S receptor (Homo sapiens, UniProt Q6W5P4); assay: Antagonist activity at neuropeptide S receptor (unknown origin) expressed in CHO cells assessed as inhibition of NPS-induced calcium mobilization after 10 mins by fluorescence assay; type: functional, cell-based; conditions: read-out: IC50
T2 sequence (Q6W5P4 whole entry): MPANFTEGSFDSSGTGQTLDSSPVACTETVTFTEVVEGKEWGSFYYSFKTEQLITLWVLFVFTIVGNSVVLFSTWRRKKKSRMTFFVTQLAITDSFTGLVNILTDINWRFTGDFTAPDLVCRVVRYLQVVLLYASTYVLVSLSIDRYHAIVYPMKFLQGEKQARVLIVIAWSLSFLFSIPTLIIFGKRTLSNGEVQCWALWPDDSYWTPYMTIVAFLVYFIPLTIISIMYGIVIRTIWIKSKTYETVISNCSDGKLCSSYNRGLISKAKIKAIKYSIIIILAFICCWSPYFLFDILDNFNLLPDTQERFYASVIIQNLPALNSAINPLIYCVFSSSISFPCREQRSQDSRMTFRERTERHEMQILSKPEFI
Summary of the method: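 CHO-NPSR cells, 2000/well in 1536-well plates, incubated overnight, then loaded with no-wash calcium dye for 1 h at 37°C. Compound in DMSO was added for 10 min. Baseline fluorescence was recorded 6 s at 1 Hz, then EC80 NPS in stimulation buffer was added and recording continued 4 min at 1 Hz on a kinetic reader. IC50 is the mean with SD of two independent experiments in duplicate.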

Neuropeptide S receptor [25] = molecular target: T2, Neuropeptide S receptor; assay: Antagonist activity at neuropeptide S receptor (unknown origin) expressed in CHO cells assessed as cAMP level after 30 mins by […] assay; type: functional, cell-based; conditions: read-out: IC50
Summary of the method: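 CHO cells stably expressing NPSR, 1800 cells/well in 1536-well format, seeded overnight at 37°C in medium without Geneticin. Stimulation buffer (PBS, 0.1% BSA, 0.05% Tween-20, 500µM Ro 20-1724, EC80 NPS) was added for 30 min at 37°C. cAMP was read by HTRF (d2-cAMP/cryptate anti-cAMP in lysis buffer, 30 min). IC50 is the mean with SD of two independent experiments, each run in duplicate.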

Rattus norvegicus [26] = assay: Anorectic activity in Wistar rat assessed as […] of NPS-induced reduction of food intake at 20 ug, icv after 15 to 60 mins; type: functional, organism-based
Plasma [27] = assay: AUClast in mouse plasma at 10 mg/kg, ip; type: ADME, organism-based; set-up: dose 10 mg/kg, route intraperitoneal, time 0 - last; conditions: in vivo; summary of the method: as §2
[28] = Metabolic stability in mouse liver microsomes assessed as compound remaining after 30 mins in absence NADPH; type: ADME, Microsome; conditions: read-out: Stability; summary of the method: as §1
Neuropeptide S receptor [29] = molecular target: T2, Neuropeptide S receptor; assay: Antagonist activity at neuropeptide S receptor (unknown origin) expressed in CHO cells assessed as inhibition of NPS-induced ERK activation after 20 mins by HTRF assay; type: cell-based
[30] = Metabolic stability in mouse liver microsomes assessed as compound remaining after 60 mins in presence NADPH; type: ADME, Microsome; conditions: read-out: Stability; summary of the method: as §1
Brain [31] = assay: AUClast in mouse brain at 10 mg/kg, ip; type: ADME, organism-based; set-up: time 0 - last, dose 10 mg/kg, route intraperitoneal; conditions: in vivo; summary of the method: as §2
[32] = Plasma concentration in mouse at 10 mg/kg, ip after 0.083 hrs; type: ADME, organism-based; set-up: dose 10 mg/kg, route intraperitoneal; summary of the method: as §2
[33] = Ratio of AUC in brain to AUC in plasma in mouse at 10 mg/kg, ip; type: ADME, organism-based; set-up: dose 10 mg/kg, route intraperitoneal; conditions: brain and plasma, read-out: Ratio AUC; summary of the method: as §2
[34] = Cmax in mouse brain at 10 mg/kg, ip; type: ADME, organism-based; set-up: dose 10 mg/kg, route intraperitoneal; summary of the method: as §2
Mu-type opioid receptor [35] = molecular target: T1, Mu-type opioid receptor; assay: Displacement of radiolabeled DAMGO from human recombinant mu opioid receptor expressed in OPRM1 cells; type: cell-based
Brain [36] = assay: Drug level in mouse brain at 10 mg/kg, ip after 2 hrs; type: ADME, organism-based; set-up: dose 10 mg/kg, route intraperitoneal; conditions: in vivo; summary of the method: as §2
Plasma [37] = assay: Half life in mouse plasma at 10 mg/kg, ip; type: ADME, organism-based; set-up: dose 10 mg/kg, route intraperitoneal; conditions: in vivo; summary of the method: as §2
[38] = Plasma concentration in mouse at 10 mg/kg, ip after 2 hrs; type: ADME, organism-based; set-up: dose 10 mg/kg, route intraperitoneal; summary of the method: as §2
[39] = Plasma concentration in mouse at 10 mg/kg, ip after 8 hrs; type: ADME, organism-based; set-up: dose 10 mg/kg, route intraperitoneal; summary of the method: as §2
[40] = Plasma concentration in mouse at 10 mg/kg, ip after 4 hrs; type: ADME, organism-based; set-up: dose 10 mg/kg, route intraperitoneal; summary of the method: as §2
Neuropeptide S receptor [41] = molecular target: T2, Neuropeptide S receptor; assay: Displacement of [125I]Tyr10-NPS from human neuropeptide S receptor expressed in CHO cells after 1.5 hrs by liquid scintillation counting; type: cell-based
Summary of the method: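 Whole CHO cells stably expressing human NPSR at 90–95% confluency in 24-well plates. Cells were incubated with 0.15 nM [125I]Y10-NPS plus increasing compound or unlabeled NPS in DMEM/0.1% BSA, 20°C, 1.5 hr. Nonspecific binding was defined with 1 µM unlabeled human NPS. Cells were washed, lysed in 1 N NaOH and counted by liquid scintillation. IC50 from one experiment in duplicate.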

[42] = Plasma concentration in mouse at 10 mg/kg, ip after 24 hrs; type: ADME, organism-based; set-up: dose 10 mg/kg, route intraperitoneal; summary of the method: as §2

T1 sequence (P35372 whole entry): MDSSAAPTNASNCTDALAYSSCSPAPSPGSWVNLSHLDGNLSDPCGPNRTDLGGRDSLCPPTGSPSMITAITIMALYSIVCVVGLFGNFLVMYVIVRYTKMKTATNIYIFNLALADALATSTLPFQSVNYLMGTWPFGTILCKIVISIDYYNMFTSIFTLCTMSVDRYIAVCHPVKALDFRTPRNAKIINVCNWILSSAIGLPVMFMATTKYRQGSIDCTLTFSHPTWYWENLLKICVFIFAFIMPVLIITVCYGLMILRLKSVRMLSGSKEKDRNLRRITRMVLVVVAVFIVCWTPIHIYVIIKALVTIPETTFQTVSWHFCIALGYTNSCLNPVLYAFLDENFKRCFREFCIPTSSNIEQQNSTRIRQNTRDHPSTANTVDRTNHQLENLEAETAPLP

SMILES: Cc1c(P(=S)(c2ccccc2)c2ccccc2)n2ccccc2[n+]1C/C=C/c1ccccc1.[Br-]
- Activity (Rattus norvegicus [1]): Non-toxic
- remaining at 1 h [2]: 102%
- Drug uptake (Brain [3]): 30 nmol/g
- Tmax (Brain [4]): 12 h
- inhibition (Mu-type opioid receptor [5]): > 90%
- Drug uptake (Brain [6]): 52 nmol/g
- Cmax (Plasma [7]): 700 ng/mL
- concentration at 12 h [8]: 126 nM
- concentration at 0.5 h [9]: 1150 nM
- concentration at 1 h [10]: 556 nM
- Drug uptake (Brain [11]): 93 nmol/g
- Tmax (Plasma [12]): 4.98 min
- concentration at 0.25 h [13]: 1320 nM
- remaining at 0.25 h [14]: 102%
- Drug uptake (Brain [15]): 52 nmol/g
- remaining at 0.5 h [16]: 46%
- Drug uptake (Brain [17]): 60 nmol/g
- inhibition (Rattus norvegicus [18]): Active
- remaining at 0.25 h [19]: 72%
- Drug uptake (Brain [20]): 44 nmol/g
- AUC (Plasma [21]): 2560 ng·h/mL
- Drug uptake (Brain [22]): 53 nmol/g
- Drug uptake (Brain [23]): 53 nmol/g
- IC50 (Neuropeptide S receptor [24]): 0.96 nM
- IC50 (Neuropeptide S receptor [25]): 45 nM
- Activity (Rattus norvegicus [26]): Active
- AUClast (Plasma [27]): 2240 ng·h/mL
- remaining at 0.5 h [28]: 102%
- IC50 (Neuropeptide S receptor [29]): 1.3 nM
- remaining at 1 h [30]: 26%
- AUClast (Brain [31]): 746 ng·h/mL
- concentration at 0.083 h [32]: 1500 nM
- Kp [33]: 33
- Cmax [34]: 43 ng/mL
- IC50 (Mu-type opioid receptor [35]): 580 nM
- Drug uptake (Brain [36]): 57 nmol/g
- t1/2 (Plasma [37]): 8.8 h
- concentration at 2 h [38]: 386 nM
- concentration at 8 h [39]: 214 nM
- concentration at 4 h [40]: 245 nM
- IC50 (Neuropeptide S receptor [41]): 3.5 nM
- concentration at 24 h [42]: 54 nM
